Laboratory results reported in publication PMC6980694 (European journal of medicinal chemistry, 2019).

Key:
[1] = tested on: Zika virus (PRVABC59 strain); type: cell-based; conditions: for anti-Zika activity (in words): PRVABC59 strain, MOI 1, SNB-19 cells 24 h, titer in Vero cells 48 h
How it was run: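 SNB-19 cells, pretreated 1 h with graded compound concentrations (0.1% DMSO final), then infected with C6/36-derived ZIKV at MOI 1. Supernatants were harvested 24 h post-infection and focus-titered on confluent Vero cells: 2 h inoculation, methylcellulose overlay for 48 h, 4G2 antibody with HRP/DAB staining, foci counted.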

[2] = Cytotoxicity to Vero cells; type: cell-based; conditions: monkey, Vero kidney cells

Structure (SMILES): C=C1CC[C@@H]2[C@]3(C)COC(C)(C)O[C@@H]3CC[C@@]2(C)[C@@H]1C/C=C1/C(=O)OC[C@H]1Oc1c(Cl)cc(Cl)c2cccnc12 [Compound 15b, (14α)-(Quinolyl-5’,7’-dichloro-8’-oxy)-3,19-acetonylidene andrographolide]
- anti-Zika activity (in words) [1]: do not show anti-Zika activity

Structure (SMILES): C=C1CC[C@@H]2[C@](C)(CO)[C@H](O)CC[C@@]2(C)[C@@H]1C/C=C1/C(=O)OC[C@@H]1Oc1ccnc2ccccc12 [Compound 6]
- anti-Zika activity (in words) [1]: inactive

Structure (SMILES): C=C1CC[C@@H]2[C@](C)(CO)[C@H](O)CC[C@@]2(C)[C@@H]1C/C=C1/C(=O)OC[C@H]1Oc1ccnc2ccccc12 [Compound 7]
- CC50 at 48 h [2]: 22.3 µM

Structure (SMILES): C=C1CC[C@@H]2[C@](C)(CO)[C@H](O)CC[C@@]2(C)[C@@H]1C/C=C1/C(=O)OC[C@@H]1Oc1cccc2cccnc12 [Compound 3]
- safety/selectivity index (SI) ([1]; cell line not specified, CC50 in SNB-19 and Vero vs EC50): > 16

Structure (SMILES): C=C1CC[C@@H]2[C@](C)(CO)[C@H](O)CC[C@@]2(C)[C@@H]1C/C=C1/C(=O)OC[C@H]1Oc1c(Cl)cc(Cl)c2cccnc12 [Compound 16b, (14α)-(Quinolyl-5’,7’-dichloro-8’-oxy)andrographolide]
- CC50 at 48 h [2]: 58.6 µM

Structure (SMILES): C=C1CC[C@@H]2[C@]3(C)COC(C)(C)O[C@@H]3CC[C@@]2(C)[C@@H]1C/C=C1/C(=O)OC[C@@H]1Oc1c(Cl)cc(Cl)c2cccnc12 [Compound 15a, (14β)-(Quinolyl-5’,7’-dichloro-8’-oxy)-3,19-acetonylidene andrographolide]
- anti-Zika activity (in words) [1]: do not show anti-Zika activity
